Laboratory results: ChEMBL document CHEMBL1157241, “Search for Hsp90 inhibitors with potential anticancer activity: isolation and SAR studies of radicicol and monocillin I from two plant-associated fungi of the Sonoran desert” (J Nat Prod, 2006)
Activity calls are given as the source filed them. The calls are words filed in the database; no cut-off is given here.

Key:
[1] = Cytotoxicity against in mouse 3T3-Y9/B12 cells at 10 uM; type: cell-based
Outline: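 Mouse 3T3-Y9/B12 heat-shock reporter cells were plated at 20 000 cells/well and left to attach overnight. Compound was added at 10.0 µM in triplicate wells and incubated overnight. Treated wells were then examined by microscope for toxicity, recording whether any living cells remained.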

Mus musculus = species on record: Mus musculus; test: Induction of heat shock response in mouse 3T3-Y9/B12 cells at 5 uM by fluorescence technique relative to geldanamycin; type: functional, cell-based
Outline: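 3T3-Y9/B12 reporter cells were plated at 20 000 cells/well and attached overnight. Triplicate wells received compound at 5.0 µM, GDA positive control at 5.0 µM, or DMSO vehicle (≤0.1%). After overnight incubation, wells were rinsed and read in PBS by fluorescence (ex 485, em 525 nm). Signal was expressed as percentage of DMSO control, mean ± SD of triplicates, with three independent experiments.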

MCF7 [2] = test: Antiproliferative activity against human MCF7 cells at 1 uM by MTT assay; type: functional, cell-based
MCF7 [3] = test: Antiproliferative activity against human MCF7 cells by MTT assay; type: functional, cell-based
Outline: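 MCF-7 cells were seeded at 2000 cells/well and dosed the next day with serial dilutions in triplicate. GDA was the positive control and DMSO vehicle the negative control. After 3 days at 37 °C under 5% CO2, MTT was added for 3 h in the dark. Medium was replaced with DMSO and absorbance read at 570 nm, minus 650 nm background.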

Oryctolagus cuniculus = species on record: Oryctolagus cuniculus; test: Inhibition of Hsp90 in rabbit reticulocyte lysate assessed as inhibition of heat-denatured firefly luciferase renaturation at 10 uM relative to geldanamycin
Outline: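 Rabbit reticulocyte lysate with an ATP-regenerating system (10 mM phosphocreatine, 1 mM ATP, 17.5 units creatine phosphokinase) was preincubated 20 min with compound in DMSO. Firefly luciferase (100 nM, pH 7.8 tricine buffer) was heat-denatured 8 min at 40 °C, then diluted 10-fold into the lysate and incubated at 28 °C. Luminescence was read in triplicate at 3 min and expressed as % of DMSO control.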

Row | Structure (SMILES) | Activity [1] | Activity (Mus musculus) | Activity (MCF7 [2]) | IC50 (MCF7 [3]) | Activity (Oryctolagus cuniculus)
1 | C[C@H]1CCCC(=O)CCCCCc2cc(O)cc(O)c2C(=O)O1 [ZEARALANONE] | Toxic |  |  |  | 
2 | COc1cc(OC)c2c(c1Cl)CC(=O)/C=C/C=C\[C@H]1O[C@@H]1C[C@@H](C)OC2=O [DIMETHYL RADICICOL] | Toxic | Active | inactive |  | 
3 | COc1cc(O)c2c(c1Cl)CC(=O)/C=C/C=C\[C@H]1O[C@@H]1C[C@@H](C)OC2=O [MONOMETHYL RADICICOL] | Toxic | Active |  | 900 nM | Active
4 | C[C@H]1CCCC(=O)CCC/C=C/c2cc(O)cc(O)c2C(=O)O1 [ZEARALENONE] | Toxic |  | inactive |  | Active
5 | C[C@@H]1C[C@H](O)CCCCCC(=O)Cc2c(Cl)c(O)cc(O)c2C(=O)O1 [HEXAHYDRORADICICOL] | Toxic |  |  |  | 
6 | C[C@@H]1C[C@H]2O[C@@H]2CCCCC(=O)Cc2c(Cl)c(O)cc(O)c2C(=O)O1 [TETRAHYDRORADICICOL] | Toxic | Active |  | 190 nM | Active
7 | C[C@H]1CCC[C@@H](O)CCCCCc2cc(O)cc(O)c2C(=O)O1 (stereo in doubt; 16) |  |  | inactive |  | Active
8 | C[C@H]1CCC[C@H](O)CCCCCc2cc(O)cc(O)c2C(=O)O1 [ZERANOL] | Toxic |  |  |  | 
9 | COc1cc(O)c2c(c1)CC(=O)/C=C/C=C\[C@H]1O[C@@H]1C[C@@H](C)OC2=O [MONOMETHYL MONOCILLIN I] | Toxic | Active | inactive |  | 
10 | C[C@@H]1C[C@H]2O[C@@H]2/C=C\C=C\C(=O)Cc2cc(O)cc(O)c2C(=O)O1 [MONOCILLIN I] | Toxic | Active |  | 340 nM | Active
11 | C[C@@H]1C[C@H](O)CCCCCC(=O)Cc2cc(O)cc(O)c2C(=O)O1 [HEXAHYDROMONOCILLIN I] | Toxic |  |  |  | 
12 | C[C@H]1CCC[C@@H](O)CCCCCc2cc(O)cc(O)c2C(=O)O1 (stereo in doubt; 14) |  |  | inactive |  | Active
13 | COc1cc2c(c(OC)c1)C(=O)O[C@H](C)C[C@H]1O[C@@H]1/C=C\C=C\C(=O)C2 [DIMETHYL MONOCILLIN I] | Toxic |  |  |  | 
14 | C[C@@H]1C[C@H]2O[C@@H]2CCCCC(=O)Cc2cc(O)cc(O)c2C(=O)O1 [TETRAHYDROMONOCILLIN I] | Toxic | Active | inactive |  | Active
15 | C[C@@H]1C[C@H]2O[C@@H]2/C=C\C=C\C(=O)Cc2c(Cl)c(O)cc(O)c2C(=O)O1 [RADICICOL] | Toxic | Active |  | 30 nM | Active
